Values joined by “and” are separate entries in the source; they are usually repeats but may differ in a detail not shown here. Equal values may be shown once.
How the values were obtained:
[1] = test system: Brugia pahangi; test: Macrofilarial reduction at 100 mg/kg dosage by subcutaneous administration for a period of 5 days against Brugia pahangi; type: functional
How it was run: (§1)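 Jirds doubly infected with A. viteae and B. pahangi were dosed subcutaneously once daily on five successive days. Each series included a flubendazole positive control at 2.0 mg/day for 5 days. Jirds were killed 56 days later and worms of each species counted. Worm percentage was compared with untreated negative controls, and ≥60% reduction was scored as active.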

[2] = test system: Acanthocheilonema viteae; test: Macrofilarial reduction at 100 mg/kg dosage by subcutaneous administration for a period of 5 days against Acanthocheilonema viteae; type: functional; how it was run: as §1
[3] = test system: Meriones unguiculatus; test: Compound was tested for macrofilarial reduction at 12.5 mg/kg dosage by subcutaneous administration for a period of 5 days against Brugia pahangi (Brugia pahangi).; type: functional; how it was run: as §1
[4] = Compound was tested for macrofilarial reduction at 12.5 mg/kg dosage by subcutaneous administration for a period of 5 days against Acanthocheilonema viteae (Acanthocheilonema viteae); type: functional, Meriones unguiculatus; how it was run: as §1
[5] = test system: Meriones unguiculatus; test: Compound was tested for macrofilarial reduction at 100 mg/kg dosage by subcutaneous administration for a period of 5 days against Acanthocheilonema viteae (Acanthocheilonema viteae); Toxic; type: functional, organism-based; set-up: dose 100 mg/kg; how it was run: as §1
[6] = test system: Meriones unguiculatus; test: Compound was tested for macrofilarial reduction at 100 mg/kg dosage by subcutaneous administration for a period of 5 days against Brugia pahangi (Brugia pahangi); Toxic; type: functional, organism-based; set-up: dose 100 mg/kg; how it was run: as §1
[7] = test system: Meriones unguiculatus; test: Compound was tested for macrofilarial reduction at 6.25 mg/kg dosage by subcutaneous administration for a period of 5 days against Acanthocheilonema viteae (Acanthocheilonema viteae); type: functional; how it was run: as §1
[8] = test system: Meriones unguiculatus; test: Compound was tested for macrofilarial reduction at 6.25 mg/kg dosage by subcutaneous administration for a period of 5 days against Brugia pahangi (Brugia pahangi).; type: functional; how it was run: as §1
[9] = test system: Meriones unguiculatus; test: Compound was tested for macrofilarial reduction at 3.12 mg/kg dosage by subcutaneous administration for a period of 5 days against Brugia pahangi (Brugia pahangi).; type: functional; how it was run: as §1
[10] = test system: Meriones unguiculatus; test: Compound was tested for macrofilarial reduction at 3.12 mg/kg dosage by subcutaneous administration for a period of 5 days against Acanthocheilonema viteae (Acanthocheilonema viteae); type: functional; how it was run: as §1
[11] = test system: Meriones unguiculatus; test: Compound was tested for macrofilarial reduction at 25 mg/kg dosage by subcutaneous administration for a period of 5 days against Brugia pahangi (Brugia pahangi).; type: functional; how it was run: as §1
[12] = test system: Meriones unguiculatus; test: Compound was tested for macrofilarial reduction at 25 mg/kg dosage by subcutaneous administration for a period of 5 days against Acanthocheilonema viteae (Acanthocheilonema viteae); type: functional; how it was run: as §1
[13] = test system: Meriones unguiculatus; test: Compound was tested for macrofilarial reduction at 50 mg/kg dosage by subcutaneous administration for a period of 5 days against Acanthocheilonema viteae (Acanthocheilonema viteae); type: functional; how it was run: as §1
[14] = test system: Meriones unguiculatus; test: Compound was tested for macrofilarial reduction at 50 mg/kg dosage by subcutaneous administration for a period of 5 days against Brugia pahangi (Brugia pahangi).; type: functional; how it was run: as §1
[15] = test system: Meriones unguiculatus; test: Compound was tested for macrofilarial reduction at 75 mg/kg dosage by subcutaneous administration for a period of 5 days against Acanthocheilonema viteae (Acanthocheilonema viteae); type: functional; how it was run: as §1
[16] = test system: Meriones unguiculatus; test: Compound was tested for macrofilarial reduction at 1.56 mg/kg dosage by subcutaneous administration for a period of 5 days against Acanthocheilonema viteae (Acanthocheilonema viteae); type: functional; how it was run: as §1
[17] = test system: Meriones unguiculatus; test: Compound was tested for macrofilarial reduction at 75 mg/kg dosage by subcutaneous administration for a period of 5 days against Brugia pahangi (Brugia pahangi).; type: functional; how it was run: as §1
[18] = test system: Meriones unguiculatus; test: Compound was tested for macrofilarial reduction at 1.56 mg/kg dosage by subcutaneous administration for a period of 5 days against Brugia pahangi (Brugia pahangi).; type: functional; how it was run: as §1
[19] = test system: Meriones unguiculatus; test: Compound was tested for macrofilarial reduction at 100 mg/kg dosage by subcutaneous administration for a period of 5 days against Acanthocheilonema viteae (Acanthocheilonema viteae) * Toxicity noted at this dosage; type: functional; how it was run: as §1
[20] = test system: Meriones unguiculatus; test: Compound was tested for macrofilarial reduction at 100 mg/kg dosage by subcutaneous administration for a period of 5 days against Brugia pahangi (Brugia pahangi). * Toxicity noted at this dosage; type: functional; how it was run: as §1

Row | Structure (SMILES) | Reduction [1] [%] | Reduction [2] [%] | further results
1 | c1ccn2cc(-c3ccc(C4=NCCN4)cc3)nc2c1 | 8 | 20 | 
2 | c1ccn2cc(-c3ccc(C4=NCCCN4)cc3)nc2c1 | 0 | 0 | 
3 | N=C(c1ccc2nc(-c3ccccc3)cn2c1)N1CCOCC1 | 12 | 0 | 
4 | Nc1ccc(C(=O)NN=Cc2ccc(-c3cn4cc(C=NNC(=O)c5ccc(N)cc5)ccc4n3)cc2)cc1 | 8 | 0 | 
5 | C(=Cc1ccc(-c2cn3ccccc3n2)cc1)C1=NCCN1 | 18 | 28 | 
6 | C(=NNC1=NCCCN1)c1ccc(/C=C/c2cn3cc(C=NNC4=NCCCN4)ccc3n2)cc1 | 32 | 100 | 
7 | C(=NNC1=NCCN1)c1ccc2nc(C=NNC3=NCCN3)cn2c1 | 5 | 5 | 
8 | N=C(NN=C/C=C/c1ccc(-c2cn3cc(/C=C/C=NNC(=N)N4CCCC4)ccc3n2)cc1)N1CCCC1 |  |  | Reduction [3]: 38%; Reduction [4]: 50%
9 | C(=C\c1cn2cc(C3=NCCN3)ccc2n1)/c1ccc(C2=NCCN2)cc1 |  |  | Reduction [5]: Toxic; Reduction [6]: Toxic
10 | CC(C)NC(=N)NN=Cc1ccc(-c2cn3cc(C=NNC(=N)NC(C)C)ccc3n2)cc1 | 32 | 100 | 
11 | CC(C)NC(=N)c1ccc(/C=C/c2cn3cc(C(=N)NC(C)C)ccc3n2)cc1 |  |  | Reduction [5]: Toxic; Reduction [6]: Toxic
12 | N=C(/C=C/c1ccc(-c2cn3cc(/C=C/C(=N)N4CCCC4)ccc3n2)cc1)N1CCCC1 |  |  | Reduction [7]: 72%; Reduction [8]: 0%
13 | N=C(c1ccc(-c2cn3cc(C(=N)N4CCCC4)ccc3n2)cc1)N1CCCC1 |  |  | Reduction [9]: 0%; Reduction [10]: 39%
14 | C(/C=C/c1ccc(-c2cn3cc(/C=C/C=NNC4=NCCN4)ccc3n2)cc1)=NNC1=NCCN1 | 18 | 71 | 
15 | N=C(c1ccc(/C=C/c2cn3cc(C(=N)N4CCCC4)ccc3n2)cc1)N1CCCC1 |  |  | Reduction [5]: Toxic; Reduction [6]: Toxic
16 | N=C(NN=Cc1ccc(-c2cn3ccccc3n2)cc1)N1CCOCC1 | 12 | 0 | 
17 | C(=NNC1=NCCCN1)c1ccc2nc(-c3ccccc3)cn2c1 | 0 | 30 | 
18 | N=C(c1ccc(-c2cn3ccccc3n2)cc1)N1CCCCC1 | 15 | 0 | 
19 | C(/C=C/c1ccc(-c2cn3cc(/C=C/C=NNC4=NCCCN4)ccc3n2)cc1)=NNC1=NCCCN1 |  |  | Reduction [11]: 13%; Reduction [12]: 73%; Reduction [13]: 100%; Reduction ([2]; 100 mg/kg): 100% and 64%; Reduction [3]: 38%; Reduction [4]: 50%; Reduction [14]: 38%
20 | C(=NNC1=NCCCN1)c1ccc(-c2cn3cc(C=NNC4=NCCCN4)ccc3n2)cc1 |  | 100 | Reduction [11]: 0%; Reduction [9]: 11%; Reduction [15]: 100%; Reduction [13]: 100%; Reduction ([7]; 6.25 mg/kg): 100% and 75%; Reduction [16]: 73%; Reduction ([1]; 100 mg/kg): 9% and 0%; Reduction [17]: 0%; Reduction ([4]; 12.5 mg/kg): 100% and 64%; Reduction [18]: 16%; Reduction [14]: 0%; Reduction [10]: 88%
21 | C(=NNC1=NCCCN1)c1ccc2nc(C=NNC3=NCCCN3)cn2c1 | 5 | 0 | 

Row | Structure (SMILES) | Reduction [1] [%] | Reduction [2] [%] | further results
22 | N=C(c1ccc(-c2cn3ccccc3n2)cc1)N1CCOCC1 | 29 | 0 | 
23 | C(=NNC1=NCCS1)c1ccc(-c2cn3cc(C=NNC4=NCCS4)ccc3n2)cc1 | 38 | 0 | 
24 | CN1CCN(C(=N)/C=C/c2ccc(-c3cn4cc(/C=C/C(=N)N5CCN(C)CC5)ccc4n3)cc2)CC1 |  |  | Reduction [3]: 0%; Reduction [4]: 57%
25 | C(=NNc1ccccn1)c1ccc(-c2cn3cc(C=NNc4ccccn4)ccc3n2)cc1 | 0 | 0 | 
26 | c1cc(-c2cn3cc(C4=NCCN4)ccc3n2)ccc1C1=NCCN1 | 35 | 0 | 
27 | N=C(c1ccc(-c2cn3ccccc3n2)cc1)N1CCCC1 | 36 | 0 | 
28 | C(=NNC1=NCCN1)c1ccc(-c2cn3cc(C=NNC4=NCCN4)ccc3n2)cc1 |  |  | Reduction ([12]; 25 mg/kg): 82% and 73%; Reduction [13]: 100%; Reduction ([1]; 100 mg/kg): 18% and 11%; Reduction ([2]; 100 mg/kg): 100% and 78%; Reduction [3]: 0%; Reduction [4]: 82%; Reduction [14]: 0%
29 | C(=Cc1ccc(-c2cn3ccccc3n2)cc1)C1=NCCS1 | 0 | 0 | 
30 | C(=NNC1=NCCN1)c1ccc(/C=C/c2cn3cc(C=NNC4=NCCN4)ccc3n2)cc1 | 4 | 24 | 
31 | N=C(NN=Cc1ccc(-c2cn3ccccc3n2)cc1)N1CCCC1 | 0 | 47 | 
32 | C(=Cc1ccc(-c2cn3cc(C=CC4=NCCS4)ccc3n2)cc1)C1=NCCS1 | 0 | 0 | 
33 | Cc1ccc(S(=O)(=O)NN=Cc2ccc(-c3cn4cc(C=NNS(=O)(=O)c5ccc(C)cc5)ccc4n3)cc2)cc1 | 16 | 0 | 
34 | N=C(c1ccc2nc(-c3ccccc3)cn2c1)N1CCCC1 |  |  | Reduction ([1]; 100 mg/kg): 25% and 0%; Reduction ([2]; 100 mg/kg): 60% and 27%
35 | C(=NNC1=NCCC1)c1ccc(-c2cn3cc(C=NNC4=NCCC4)ccc3n2)cc1 | 5 | 24 | 
36 | c1ccc(-c2cn3cc(C4=NCCN4)ccc3n2)cc1 | 42 | 0 | 
37 | C(=NNC1=NCCN1)c1ccc2nc(-c3ccccc3)cn2c1 | 0 | 20 | 
38 | C(=NNC1=NCCCN1)c1ccc(-c2cn3ccccc3n2)cc1 | 0 | 0 | 
39 | N=C(NN=Cc1ccc2nc(C=NNC(=N)N3CCCC3)cn2c1)N1CCCC1 | 5 | 0 | 
40 | N=C(NN=Cc1ccc(-c2cn3cc(C=NNC(=N)N4CCCC4)ccc3n2)cc1)N1CCCC1 | 0 | 60 | Reduction [19]: 73%; Reduction [20]: 0%
41 | C(=NNC1=NCCN1)c1ccc(-c2cn3ccccc3n2)cc1 | 0 | 60 | 
42 | N=C(/C=C/c1ccc(-c2cn3cc(/C=C/C(=N)N4CCOCC4)ccc3n2)cc1)N1CCOCC1 |  |  | Reduction [3]: 0%; Reduction [4]: 50%

— ChEMBL document CHEMBL1131159, “Bis-cationic heteroaromatics as macrofilaricides: synthesis of bis-amidine and bis-guanylhydrazone derivatives of substituted imidazo[1,2-a]pyridines” (1998)
